For 7 molecules, inhibition and IC50 results are on record in ChEMBL document CHEMBL1817562, “Docking and SAR studies of D- and L-isofagomine isomers as human β-glucocerebrosidase inhibitors” (Bioorg Med Chem, 2011).

For assay [1], the species on record is Rattus norvegicus. Put plainly: Inhibition of rat intestinal cellobiase assessed as production of p-nitrophenol at 1000 uM by spectrophotometry.
The target in assay [2] is T1, Beta-galactosidase (Bos taurus) (UniProt Q58D55).
T1 sequence (whole entry): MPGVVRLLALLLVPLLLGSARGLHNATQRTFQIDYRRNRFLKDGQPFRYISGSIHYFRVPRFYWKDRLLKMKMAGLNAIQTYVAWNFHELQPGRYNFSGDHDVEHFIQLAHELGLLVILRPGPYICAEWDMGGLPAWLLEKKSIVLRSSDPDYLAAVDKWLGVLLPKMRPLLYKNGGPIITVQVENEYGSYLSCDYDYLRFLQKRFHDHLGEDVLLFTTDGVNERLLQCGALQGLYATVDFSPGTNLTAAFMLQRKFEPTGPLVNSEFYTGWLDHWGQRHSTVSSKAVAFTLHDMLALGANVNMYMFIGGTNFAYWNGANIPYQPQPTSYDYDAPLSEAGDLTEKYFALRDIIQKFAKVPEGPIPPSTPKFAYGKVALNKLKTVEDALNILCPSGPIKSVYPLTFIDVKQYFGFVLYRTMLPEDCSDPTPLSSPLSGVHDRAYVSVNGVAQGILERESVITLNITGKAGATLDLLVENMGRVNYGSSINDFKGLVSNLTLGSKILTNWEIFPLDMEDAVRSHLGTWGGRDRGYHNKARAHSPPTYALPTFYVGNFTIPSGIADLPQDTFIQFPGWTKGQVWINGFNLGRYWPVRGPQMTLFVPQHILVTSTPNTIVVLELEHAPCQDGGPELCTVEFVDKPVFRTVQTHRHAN
Nature of the assay: Inhibition of bovine liver beta-galactosidase assessed as production of p-nitrophenol at 1000 uM by spectrophotometry. In outline: (§1)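 p-Nitrophenyl glycoside matched to each enzyme, 2 mM, with enzyme at that enzyme's optimum pH: Penicillium decumbens α-L-rhamnosidase pH 4.0, bovine liver β-galactosidase pH 6.8, coffee bean α-galactosidase pH 6.5, jack bean α-mannosidase pH 4.5, snail β-mannosidase pH 4.5. Stopped with 400 mM Na2CO3; released p-nitrophenol read at 400 nm.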

Assay [3] concerns Canavalia ensiformis. Nature of the assay: Inhibition of jack beans alpha-mannosidase assessed as production of p-nitrophenol at 1000 uM by spectrophotometry. In outline:
as §1

For assay [4], the system named is Helix pomatia. Put plainly: Inhibition of snail beta-mannosidase assessed as production of p-nitrophenol at 1000 uM by spectrophotometry. In outline:
as §1

Assay [5] deals with Penicillium decumbens. Put plainly: Inhibition of Penicillium decumbens alpha-L-rhamnosidase assessed as production of p-nitrophenol at 1000 uM by spectrophotometry. In outline:
as §1

Assay [6] in a line: Inhibition of coffee beans alpha-galactosidase assessed as production of p-nitrophenol by spectrophotometry. On the set-up: species or system Coffea. In outline:
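Commercial enzymes were assayed at their own optimum pH: bovine epididymis α-L-fucosidase pH 5.5, bovine liver β-galactosidase pH 6.8, coffee bean α-galactosidase pH 6.5. Reactions contained 2 mM of the matching p-nitrophenyl glycoside plus enzyme. They were stopped with 400 mM Na2CO3, and released p-nitrophenol was read at 400 nm.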

For assay [7], the system named is Oryza sativa. The following applies: 1000 uM.
For assay [8], the species on record is Rattus norvegicus. The following applies: 1000 uM.
Assay [9] addresses Sucrase-isomaltase, intestinal (Rattus norvegicus) (UniProt P23739). The following applies: 1000 uM.
Assay [10] shares this target. The following applies: 1000 uM. This is another data set of the same source.
Assay [11] has as its system Prunus dulcis. The following applies: 1000 uM.
In assay [12] the target is T2, Lysosomal acid glucosylceramidase (Homo sapiens) (UniProt P04062).
T2 sequence (whole entry): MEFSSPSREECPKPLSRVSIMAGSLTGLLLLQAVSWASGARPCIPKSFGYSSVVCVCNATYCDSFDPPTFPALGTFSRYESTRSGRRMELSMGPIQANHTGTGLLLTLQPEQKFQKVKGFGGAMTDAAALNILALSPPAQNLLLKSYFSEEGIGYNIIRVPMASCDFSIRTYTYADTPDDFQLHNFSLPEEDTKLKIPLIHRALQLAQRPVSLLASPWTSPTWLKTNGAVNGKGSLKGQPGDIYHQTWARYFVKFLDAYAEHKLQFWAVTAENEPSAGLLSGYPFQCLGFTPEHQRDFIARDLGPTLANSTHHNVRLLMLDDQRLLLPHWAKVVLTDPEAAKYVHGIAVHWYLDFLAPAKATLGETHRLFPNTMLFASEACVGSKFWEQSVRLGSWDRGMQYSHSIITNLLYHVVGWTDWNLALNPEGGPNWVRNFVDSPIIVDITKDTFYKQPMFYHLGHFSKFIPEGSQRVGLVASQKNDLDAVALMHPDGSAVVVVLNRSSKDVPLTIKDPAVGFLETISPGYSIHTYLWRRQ
The following applies: 1000 uM.

Assay [13] deals with T3, Tissue alpha-L-fucosidase (Bos taurus) (UniProt Q2KIM0).
T3 sequence (whole entry): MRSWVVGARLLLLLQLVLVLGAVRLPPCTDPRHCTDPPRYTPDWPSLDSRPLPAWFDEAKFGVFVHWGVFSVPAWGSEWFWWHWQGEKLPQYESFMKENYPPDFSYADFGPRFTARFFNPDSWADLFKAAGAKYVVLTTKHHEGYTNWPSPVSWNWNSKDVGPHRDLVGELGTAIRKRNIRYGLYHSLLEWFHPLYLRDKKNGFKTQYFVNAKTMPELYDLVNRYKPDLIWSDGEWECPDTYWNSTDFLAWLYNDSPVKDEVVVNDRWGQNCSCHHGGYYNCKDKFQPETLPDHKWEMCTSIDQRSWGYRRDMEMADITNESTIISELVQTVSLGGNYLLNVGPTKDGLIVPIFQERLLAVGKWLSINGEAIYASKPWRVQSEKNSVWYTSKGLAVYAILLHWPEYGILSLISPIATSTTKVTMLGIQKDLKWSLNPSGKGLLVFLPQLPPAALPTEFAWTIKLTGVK
The following applies: 1000 uM.

For assay [14], the target named is Lactase/phlorizin hydrolase (Rattus norvegicus) (UniProt Q02401). The following applies: 1000 uM.
Assay [15] addresses T4, Glucosylceramidase (Bos taurus) (UniProt Q2KHZ8).
T4 sequence (whole entry): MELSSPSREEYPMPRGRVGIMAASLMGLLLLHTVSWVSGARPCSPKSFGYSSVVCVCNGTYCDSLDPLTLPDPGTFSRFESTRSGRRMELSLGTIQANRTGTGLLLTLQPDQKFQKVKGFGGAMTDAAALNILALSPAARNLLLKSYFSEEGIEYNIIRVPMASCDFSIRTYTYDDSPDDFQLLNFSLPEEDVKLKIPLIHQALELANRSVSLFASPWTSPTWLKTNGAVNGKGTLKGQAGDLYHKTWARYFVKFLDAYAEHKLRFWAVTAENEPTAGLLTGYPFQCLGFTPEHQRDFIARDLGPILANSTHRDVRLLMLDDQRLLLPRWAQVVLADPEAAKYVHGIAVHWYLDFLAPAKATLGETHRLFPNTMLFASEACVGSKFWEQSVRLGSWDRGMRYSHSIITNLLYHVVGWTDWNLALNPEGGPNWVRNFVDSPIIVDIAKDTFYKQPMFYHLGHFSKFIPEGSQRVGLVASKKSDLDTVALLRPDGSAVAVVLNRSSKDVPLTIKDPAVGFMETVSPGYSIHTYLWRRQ
Put plainly: Inhibition of bovine liver beta-glucosidase assessed as production of p-nitrophenol using p-nitrophenyl glycoside as substrate at 1000 uM by spectrophotometry.

In assay [16] the test system is Coffea. Nature of the assay: Inhibition of coffee beans alpha-galactosidase assessed as production of p-nitrophenol at 1000 uM by spectrophotometry. In outline:
as §1

Assay [17] concerns the target Lactase/phlorizin hydrolase (Rattus norvegicus, UniProt Q02401). Put plainly: Inhibition of rat intestinal lactase assessed as production of p-nitrophenol by spectrophotometry.
Assay [18] concerns the target T5, Beta-galactosidase (Bos taurus, UniProt Q58D55).
T5 sequence (Q58D55 whole entry): T1 sequence (whole entry)
Nature of the assay: Inhibition of bovine liver beta-galactosidase assessed as production of p-nitrophenol by spectrophotometry.

A short description of assay [19]: Inhibition of rat intestinal cellobiase assessed as production of p-nitrophenol by spectrophotometry.
Assay [20] can be described thus: Inhibition of almond beta-glucosidase assessed as production of p-nitrophenol using p-nitrophenyl glycoside as substrate by spectrophotometry.
Assay [21] deals with Sucrase-isomaltase, intestinal (Rattus norvegicus, UniProt P23739). Nature of the assay: Inhibition of rat intestinal sucrase assessed as release of D-glucose at by spectrophotometry.
Assay [22] can be described thus: Inhibition of rat intestinal maltase assessed as production of D-glucose using maltose as substrate after 10 to 30 mins by spectrophotometry. In outline:
(§2)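 Enzymes were rice α-glucosidase at pH 5.0 and rat small-intestine brush border membranes (Kessler method) at pH 5.8. Each reaction contained 25 mM maltose and enzyme and was incubated 10–30 min at 37 °C. Reactions were stopped by heating at 100 °C for 3 min, then centrifuged. Released D-glucose was measured with a glucose test reagent by absorbance at 505 nm.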

Assay [23] can be described thus: Inhibition of rice alpha-glucosidase assessed as production of D-glucose using maltose as substrate after 10 to 30 mins by spectrophotometry. On the set-up: species or system Oryza sativa. In outline: as §2

Lactase/phlorizin hydrolase, sequence (Q02401 868-1928 limits assumed): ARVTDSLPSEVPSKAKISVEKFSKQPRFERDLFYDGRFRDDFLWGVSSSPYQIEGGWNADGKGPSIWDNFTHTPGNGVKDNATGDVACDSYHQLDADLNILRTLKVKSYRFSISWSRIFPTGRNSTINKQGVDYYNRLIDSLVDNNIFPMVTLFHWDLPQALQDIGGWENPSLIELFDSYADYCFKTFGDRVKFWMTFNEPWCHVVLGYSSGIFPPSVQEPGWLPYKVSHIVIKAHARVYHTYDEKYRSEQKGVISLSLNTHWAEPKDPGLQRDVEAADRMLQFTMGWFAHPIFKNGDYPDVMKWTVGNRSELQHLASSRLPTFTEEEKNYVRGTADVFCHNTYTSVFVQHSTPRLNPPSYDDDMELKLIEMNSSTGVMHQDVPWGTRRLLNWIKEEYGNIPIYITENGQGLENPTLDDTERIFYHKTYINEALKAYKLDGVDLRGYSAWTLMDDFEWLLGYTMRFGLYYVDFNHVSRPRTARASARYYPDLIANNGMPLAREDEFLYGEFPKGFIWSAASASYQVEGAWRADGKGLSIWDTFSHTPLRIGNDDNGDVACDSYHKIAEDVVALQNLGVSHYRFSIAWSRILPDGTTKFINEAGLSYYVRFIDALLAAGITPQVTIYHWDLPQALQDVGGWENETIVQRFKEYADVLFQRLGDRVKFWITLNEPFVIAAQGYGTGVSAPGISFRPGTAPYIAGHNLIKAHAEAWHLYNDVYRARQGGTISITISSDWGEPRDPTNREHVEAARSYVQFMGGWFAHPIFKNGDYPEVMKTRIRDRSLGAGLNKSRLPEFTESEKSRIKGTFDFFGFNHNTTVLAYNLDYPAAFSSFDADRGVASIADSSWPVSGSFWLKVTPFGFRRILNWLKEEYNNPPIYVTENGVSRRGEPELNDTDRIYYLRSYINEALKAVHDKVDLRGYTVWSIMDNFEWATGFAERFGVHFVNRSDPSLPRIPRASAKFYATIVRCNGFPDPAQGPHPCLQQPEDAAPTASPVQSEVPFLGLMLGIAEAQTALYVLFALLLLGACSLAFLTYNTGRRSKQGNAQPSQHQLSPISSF
Sucrase-isomaltase, intestinal (Rattus norvegicus), sequence (P23739 1-1013 limits assumed): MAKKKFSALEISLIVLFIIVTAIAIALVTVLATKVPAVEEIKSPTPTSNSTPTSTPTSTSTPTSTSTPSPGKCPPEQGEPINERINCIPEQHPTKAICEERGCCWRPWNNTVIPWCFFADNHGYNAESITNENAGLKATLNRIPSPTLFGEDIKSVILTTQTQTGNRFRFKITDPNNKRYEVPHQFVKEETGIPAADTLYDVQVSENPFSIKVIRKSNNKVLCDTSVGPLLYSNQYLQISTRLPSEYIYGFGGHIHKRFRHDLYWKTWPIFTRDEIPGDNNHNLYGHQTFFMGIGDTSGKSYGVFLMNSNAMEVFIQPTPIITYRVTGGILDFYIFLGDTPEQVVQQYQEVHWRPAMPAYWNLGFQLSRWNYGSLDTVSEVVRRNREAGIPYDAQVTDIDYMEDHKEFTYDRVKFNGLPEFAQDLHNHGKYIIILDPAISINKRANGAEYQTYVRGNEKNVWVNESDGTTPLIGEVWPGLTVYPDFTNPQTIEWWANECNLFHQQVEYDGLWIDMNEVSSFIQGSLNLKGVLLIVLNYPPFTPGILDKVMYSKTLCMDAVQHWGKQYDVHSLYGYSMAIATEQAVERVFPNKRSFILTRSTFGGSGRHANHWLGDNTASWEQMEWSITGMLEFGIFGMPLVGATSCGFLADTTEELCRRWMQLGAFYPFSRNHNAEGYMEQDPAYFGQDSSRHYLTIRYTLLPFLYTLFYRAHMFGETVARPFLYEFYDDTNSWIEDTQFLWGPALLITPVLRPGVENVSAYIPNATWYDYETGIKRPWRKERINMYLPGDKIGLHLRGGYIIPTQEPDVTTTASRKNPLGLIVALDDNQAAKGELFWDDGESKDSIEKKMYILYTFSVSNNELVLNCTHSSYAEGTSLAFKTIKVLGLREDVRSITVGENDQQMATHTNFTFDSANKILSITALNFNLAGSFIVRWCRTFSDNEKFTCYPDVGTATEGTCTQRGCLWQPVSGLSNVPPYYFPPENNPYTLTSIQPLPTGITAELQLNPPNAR
Sucrase-isomaltase, intestinal (Rattus norvegicus), sequence (P23739 1014-1841 limits assumed): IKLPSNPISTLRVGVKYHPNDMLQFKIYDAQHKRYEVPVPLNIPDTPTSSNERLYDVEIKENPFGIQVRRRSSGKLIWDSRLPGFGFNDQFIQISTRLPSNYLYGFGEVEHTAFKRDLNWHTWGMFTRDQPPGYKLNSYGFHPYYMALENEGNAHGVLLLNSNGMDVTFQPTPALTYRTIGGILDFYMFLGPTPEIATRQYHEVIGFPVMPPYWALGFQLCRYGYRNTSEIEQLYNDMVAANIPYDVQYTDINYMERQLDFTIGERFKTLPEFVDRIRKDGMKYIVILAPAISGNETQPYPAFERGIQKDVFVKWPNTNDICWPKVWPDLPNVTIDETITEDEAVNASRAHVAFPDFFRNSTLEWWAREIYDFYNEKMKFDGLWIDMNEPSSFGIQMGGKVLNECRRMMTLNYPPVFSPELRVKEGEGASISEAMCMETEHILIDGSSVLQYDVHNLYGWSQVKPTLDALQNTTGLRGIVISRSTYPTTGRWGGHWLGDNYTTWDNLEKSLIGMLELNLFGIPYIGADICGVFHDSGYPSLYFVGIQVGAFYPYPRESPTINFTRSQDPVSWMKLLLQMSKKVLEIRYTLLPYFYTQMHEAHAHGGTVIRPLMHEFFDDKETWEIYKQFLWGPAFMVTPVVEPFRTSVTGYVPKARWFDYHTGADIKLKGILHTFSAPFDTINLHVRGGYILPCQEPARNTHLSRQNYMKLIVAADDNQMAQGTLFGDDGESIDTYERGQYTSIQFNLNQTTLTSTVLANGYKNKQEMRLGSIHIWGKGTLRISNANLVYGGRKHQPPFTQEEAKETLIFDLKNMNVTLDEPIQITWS
Lactase/phlorizin hydrolase (Rattus norvegicus), sequence (Q02401 868-1928 limits assumed): as the sequence (Q02401 868-1928 limits assumed) above
Sucrase-isomaltase, intestinal, sequence (P23739 1-1013 limits assumed): as the sequence (P23739 1-1013 limits assumed) above
Sucrase-isomaltase, intestinal, sequence (P23739 1014-1841 limits assumed): as the sequence (P23739 1014-1841 limits assumed) above

A word on the inhibition: it is the drop in the measured response relative to a control, in per cent. The IC50 is the midpoint of a concentration-inhibition curve. Turning to `OC[C@H]1NCC[C@@H](O)[C@H]1O`, the inhibition in [1], in assay [2], in [3], in assay [4], in assay [5] and in assay [7] was less than 50% throughout. For the same molecule, the inhibition in [8], in [9], in assay [10], in assay [11], in assay [12] and in assay [13] was less than 50% each time. Further, the inhibition in assay [14] and in assay [15] was less than 50% throughout. The IC50 in assay [6] amounted to 8 µM.
In the case of `OC[C@@H]1CNC[C@@H](O)[C@@H]1O`, the inhibition in assay [1], in assay [16], in assay [3], in assay [4], in assay [5] and in assay [7] was less than 50% in each case. In addition, the inhibition in assay [8], in [9], in assay [10], in [11], in [12] and in assay [13] was less than 50% each time. The IC50 in assay [17] turned out to be 646 µM; in assay [18], 389 µM.
In the case of `OC[C@@H]1CNC[C@H](O)[C@@H]1O`, the inhibition in assay [2], in [3], in assay [4], in [5], in assay [7] and in assay [8] was less than 50% throughout. The inhibition in assay [9], in assay [10], in [12], in assay [13] and in assay [15] was less than 50% each time. Also, the concentration for half-maximal inhibition (IC50) in assay [17] amounted to 90 µM; in [19], 607 µM; in [6] it was 450 µM; in assay [20] it was 983 µM.
Take `OC[C@@H]1CNC[C@H](O)[C@H]1O`: the inhibition in [16], in assay [3], in assay [4], in assay [5], in assay [7] and in [8] was less than 50% in each case. The inhibition in [13] was less than 50%. Further, the half-inhibitory concentration (IC50) in [17] was 20 µM; in assay [18], 821 µM; in [21], 34 µM; in [20], 236 µM.
Take `OC[C@@H]1NCC[C@@H](O)[C@@H]1O`: the inhibition in assay [1], in [16], in assay [2], in assay [3], in [4] and in assay [5] was less than 50% throughout. Also, the inhibition in [9], in assay [10], in assay [11], in assay [12], in assay [13] and in assay [14] was less than 50% in each case. The inhibition in [15] is less than 50%. The 50% inhibitory concentration (IC50) worked out at 668 µM in assay [22] and 980 µM in assay [23].
Turning to `OC[C@H]1NC[C@H](O)[C@@H](O)[C@@H]1O` [DUVOGLUSTAT], the inhibition in assay [3], in assay [4], in [5] and in assay [15] was less than 50% in each case. Further, the half-inhibitory concentration (IC50) in assay [22] was 0.65 µM; in assay [19], 327 µM; in [6], 880 µM; in assay [23], 0.03 µM; in assay [20], 80 µM.
As to `OC[C@H]1CNC[C@@H](O)[C@H]1O`, the IC50 in assay [17] worked out at 0.51 µM; in [19], 4.5 µM; in assay [6] it was 144 µM; in assay [18] it was 21 µM; in assay [20], 3.2 µM. The inhibition in assay [3], in assay [4], in [5], in assay [7], in [8] and in assay [9] was less than 50% each time. The inhibition in assay [10] and in assay [13] was less than 50% each time.
